Measured values reported in ChEMBL document CHEMBL1154152, “Synthesis of some novel bioactive 4-oxy/thio substituted-1H-pyrazol-5(4H)-ones via efficient cross-Claisen condensation” (2009).
In brackets after ≈: the same amount, converted by molar mass.

How the values were obtained:
Format in all cases: functional
[1] = test system: Trichophyton mentagrophytes; experiment: Antifungal activity against Trichophyton mentagrophytes after 3 to 4 days by serial plate dilution method
Talaromyces marneffei [2] = experiment: Antifungal activity against Penicillium marneffei after 3 to 4 days by serial plate dilution method
Method in brief: (§1)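 Sabouraud's agar made from peptone, D-glucose and agar, pH 5.7, and lawned with a fungal spore suspension in normal saline. Wells cut with an agar punch received 10–50 mg/ml test compound in DMSO; DMSO-only control plates. Triplicate plates kept at 37 °C for 3–4 days.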

Staphylococcus aureus = experiment: Antibacterial activity against Staphylococcus aureus ATCC 25923 after 24 hrs by disk diffusion method; conditions: for MIC: Staphylococcus aureus, ATCC 25923, 24 h
Method in brief: (§2)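 Discs with each concentration, in triplicate, on nutrient agar seeded with fresh bacteria. Incubated 37 °C for 24 h, with solvent and growth controls. Zones of inhibition and MIC recorded.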

Escherichia coli = experiment: Antibacterial activity against Escherichia coli ATTC 25922 after 24 hrs by disk diffusion method; conditions: for MIC: Escherichia coli, ATTC 25922, 24 h; method in brief: as §2
Pseudomonas aeruginosa = experiment: Antibacterial activity against Pseudomonas aeruginosa ATTC 27853 after 24 hrs by disk diffusion method; conditions: for MIC: Pseudomonas aeruginosa, ATTC 27853, 24 h; method in brief: as §2
Klebsiella sp. = experiment: Antibacterial activity against Klebsiella sp. after 24 hrs by disk diffusion method; conditions: for MIC: Klebsiella sp., 24 h; method in brief: as §2
[3] = test system: Trichophyton mentagrophytes; experiment: Antifungal activity against Trichophyton mentagrophytes at 10 to 50 ug/ml after 3 to 4 days by serial plate dilution method
Talaromyces marneffei [4] = experiment: Antifungal activity against Penicillium marneffei at 10 to 50 ug/ml after 3 to 4 days by serial plate dilution method
Aspergillus flavus [5] = experiment: Antifungal activity against Aspergillus flavus at 10 to 50 ug/ml after 3 to 4 days by serial plate dilution method
Aspergillus flavus [6] = experiment: Antifungal activity against Aspergillus flavus after 3 to 4 days by serial plate dilution method; method in brief: as §1
Aspergillus fumigatus [7] = experiment: Antifungal activity against Aspergillus fumigatus at 10 to 50 ug/ml after 3 to 4 days by serial plate dilution method
Aspergillus fumigatus [8] = experiment: Antifungal activity against Aspergillus fumigatus after 3 to 4 days by serial plate dilution method

| SMILES | MIC [1] | MIC (Talaromyces marneffei [2]) | inhibition zone (IZ) (Staphylococcus aureus) | MIC (Staphylococcus aureus) | inhibition zone (IZ) (Escherichia coli) | MIC (Escherichia coli) | inhibition zone (IZ) (Pseudomonas aeruginosa) | MIC (Pseudomonas aeruginosa) | inhibition zone (IZ) (Klebsiella sp.) | MIC (Klebsiella sp.) | inhibition zone (IZ) [3] | inhibition zone (IZ) (Talaromyces marneffei [4]) | inhibition zone (IZ) (Aspergillus flavus [5]) | MIC (Aspergillus flavus [6]) | inhibition zone (IZ) (Aspergillus fumigatus [7]) | MIC (Aspergillus fumigatus [8]) |
| --- | --- | --- | --- | --- | --- | --- | --- | --- | --- | --- | --- | --- | --- | --- | --- | --- |
| COc1ccc(OC2C(=O)NN=C2C)cc1 (configuration not stated) | 50 µg/mL (≈ 227 µM) | 50 µg/mL (≈ 227 µM) | 19 mm | 6.25 µg/mL (≈ 28.4 µM) | 11 mm | 25 µg/mL (≈ 114 µM) | <10 mm | 50 µg/mL (≈ 227 µM) | <10 mm | 50 µg/mL (≈ 227 µM) | <10 mm | <10 mm | <10 mm | 50 µg/mL (≈ 227 µM) | <10 mm | 50 µg/mL (≈ 227 µM) |
| CC1=NNC(=O)C1Sc1ccccc1 (configuration not stated) | 6.25 µg/mL (≈ 30.3 µM) | 6.25 µg/mL (≈ 30.3 µM) | 18 mm | 6.25 µg/mL (≈ 30.3 µM) | 13 mm | 25 µg/mL (≈ 121 µM) | 19 mm | 6.25 µg/mL (≈ 30.3 µM) | 16 mm | 6.25 µg/mL (≈ 30.3 µM) | 18 mm | 21 mm | 16 mm | 6.25 µg/mL (≈ 30.3 µM) | 17 mm | 6.25 µg/mL (≈ 30.3 µM) |
| CC(C)C1=NNC(=O)C1Sc1ccccc1 (configuration not stated) | 6.25 µg/mL (≈ 26.7 µM) | 6.25 µg/mL (≈ 26.7 µM) | 20 mm | 6.25 µg/mL (≈ 26.7 µM) | 18 mm | 6.25 µg/mL (≈ 26.7 µM) | 17 mm | 6.25 µg/mL (≈ 26.7 µM) | 16 mm | 6.25 µg/mL (≈ 26.7 µM) | 16 mm | 19 mm | 18 mm | 6.25 µg/mL (≈ 26.7 µM) | 20 mm | 6.25 µg/mL (≈ 26.7 µM) |
| CC(C)CC1=NNC(=O)C1Sc1ccc(Cl)cc1 (configuration not stated) | 6.25 µg/mL (≈ 22.1 µM) | 6.25 µg/mL (≈ 22.1 µM) | 18 mm | 6.25 µg/mL (≈ 22.1 µM) | 11 mm | 25 µg/mL (≈ 88.4 µM) | 17 mm | 6.25 µg/mL (≈ 22.1 µM) | 16 mm | 6.25 µg/mL (≈ 22.1 µM) | 19 mm | 20 mm | 18 mm | 6.25 µg/mL (≈ 22.1 µM) | 17 mm | 6.25 µg/mL (≈ 22.1 µM) |
| COCC1=NNC(=O)C1SCc1ccccc1 (configuration not stated) | 50 µg/mL (≈ 200 µM) | 50 µg/mL (≈ 200 µM) | 17 mm | 6.25 µg/mL (≈ 25 µM) | <10 mm | 50 µg/mL (≈ 200 µM) | <10 mm | 50 µg/mL (≈ 200 µM) | <10 mm | 50 µg/mL (≈ 200 µM) | <10 mm | <10 mm | <10 mm | 50 µg/mL (≈ 200 µM) | <10 mm | 50 µg/mL (≈ 200 µM) |
| CC(C)CC1=NNC(=O)C1Sc1ccccc1 (configuration not stated) | 6.25 µg/mL (≈ 25.2 µM) | 6.25 µg/mL (≈ 25.2 µM) | 19 mm | 6.25 µg/mL (≈ 25.2 µM) | 21 mm | 6.25 µg/mL (≈ 25.2 µM) | 18 mm | 6.25 µg/mL (≈ 25.2 µM) | 21 mm | 6.25 µg/mL (≈ 25.2 µM) | 21 mm | 18 mm | 18 mm | 6.25 µg/mL (≈ 25.2 µM) | 18 mm | 6.25 µg/mL (≈ 25.2 µM) |
| CCC1=NNC(=O)C1SCc1ccccc1 (configuration not stated) | 6.25 µg/mL (≈ 26.7 µM) | 6.25 µg/mL (≈ 26.7 µM) | 16 mm | 6.25 µg/mL (≈ 26.7 µM) | 17 mm | 6.25 µg/mL (≈ 26.7 µM) | 20 mm | 6.25 µg/mL (≈ 26.7 µM) | 17 mm | 6.25 µg/mL (≈ 26.7 µM) | 17 mm | 19 mm | 17 mm | 6.25 µg/mL (≈ 26.7 µM) | 17 mm | 6.25 µg/mL (≈ 26.7 µM) |
| CCC1=NNC(=O)C1Oc1ccccc1 (configuration not stated) | 6.25 µg/mL (≈ 30.6 µM) | 6.25 µg/mL (≈ 30.6 µM) | 19 mm | 6.25 µg/mL (≈ 30.6 µM) | 18 mm | 6.25 µg/mL (≈ 30.6 µM) | 20 mm | 6.25 µg/mL (≈ 30.6 µM) | 16 mm | 6.25 µg/mL (≈ 30.6 µM) | 16 mm | 18 mm | 21 mm | 6.25 µg/mL (≈ 30.6 µM) | 17 mm | 6.25 µg/mL (≈ 30.6 µM) |
| O=C1NN=C(c2ccc(Cl)cc2)C1Oc1ccccc1 (configuration not stated) | 50 µg/mL (≈ 174 µM) | 50 µg/mL (≈ 174 µM) | 21 mm | 6.25 µg/mL (≈ 21.8 µM) | 12 mm | 25 µg/mL (≈ 87.2 µM) | <10 mm | 50 µg/mL (≈ 174 µM) | <10 mm | 50 µg/mL (≈ 174 µM) | <10 mm | <10 mm | <10 mm | 50 µg/mL (≈ 174 µM) | <10 mm | 50 µg/mL (≈ 174 µM) |
| CC(C)(C)C1=NNC(=O)C1Oc1ccccc1 (configuration not stated) | 6.25 µg/mL (≈ 26.9 µM) | 6.25 µg/mL (≈ 26.9 µM) | 16 mm | 6.25 µg/mL (≈ 26.9 µM) | 18 mm | 6.25 µg/mL (≈ 26.9 µM) | 20 mm | 6.25 µg/mL (≈ 26.9 µM) | 18 mm | 6.25 µg/mL (≈ 26.9 µM) | 19 mm | 21 mm | 16 mm | 6.25 µg/mL (≈ 26.9 µM) | 18 mm | 6.25 µg/mL (≈ 26.9 µM) |
| CC1=NNC(=O)C1OCc1cccc(Br)c1 (configuration not stated) | 6.25 µg/mL (≈ 22.1 µM) | 6.25 µg/mL (≈ 22.1 µM) | 21 mm | 6.25 µg/mL (≈ 22.1 µM) | 11 mm | 25 µg/mL (≈ 88.3 µM) | 18 mm | 6.25 µg/mL (≈ 22.1 µM) | 19 mm | 6.25 µg/mL (≈ 22.1 µM) | 20 mm | 18 mm | 19 mm | 6.25 µg/mL (≈ 22.1 µM) | 18 mm | 6.25 µg/mL (≈ 22.1 µM) |
| O=C(O)c1cn(C2CC2)c2cc(N3CCNCC3)c(F)cc2c1=O [CIPROFLOXACIN] | – | – | 23 mm | 6.25 µg/mL (≈ 18.9 µM) | 32 mm | 6.25 µg/mL (≈ 18.9 µM) | 28 mm | 6.25 µg/mL (≈ 18.9 µM) | 24 mm | 6.25 µg/mL (≈ 18.9 µM) | – | – | – | – | – | – |
| Cc1cc(C2CCCCC2)n(O)c(=O)c1.NCCO [CICLOPIROX OLAMINE] | 3.12 µg/mL | 6.25 µg/mL | – | – | – | – | – | – | – | – | 27 mm | 23 mm | 27 mm | 3.12 µg/mL | 26 mm | 6.25 µg/mL |
| O=C1NN=C(COc2ccccc2)C1Oc1ccccc1 (configuration not stated) | 6.25 µg/mL (≈ 22.1 µM) | 6.25 µg/mL (≈ 22.1 µM) | 18 mm | 6.25 µg/mL (≈ 22.1 µM) | 17 mm | 6.25 µg/mL (≈ 22.1 µM) | 16 mm | 6.25 µg/mL (≈ 22.1 µM) | 19 mm | 6.25 µg/mL (≈ 22.1 µM) | 19 mm | 18 mm | 20 mm | 6.25 µg/mL (≈ 22.1 µM) | 21 mm | 6.25 µg/mL (≈ 22.1 µM) |
| CC(C)CC1=NN(c2ccc(F)cc2)C(=O)C1Sc1ccccc1 (configuration not stated) | 6.25 µg/mL (≈ 18.3 µM) | 6.25 µg/mL (≈ 18.3 µM) | 19 mm | 6.25 µg/mL (≈ 18.3 µM) | 13 mm | 25 µg/mL (≈ 73 µM) | 20 mm | 6.25 µg/mL (≈ 18.3 µM) | 19 mm | 6.25 µg/mL (≈ 18.3 µM) | 18 mm | 19 mm | 20 mm | 6.25 µg/mL (≈ 18.3 µM) | 19 mm | 6.25 µg/mL (≈ 18.3 µM) |
| CC(C)CC1=NN(C)C(=O)C1Oc1ccccc1 (configuration not stated) | 6.25 µg/mL (≈ 25.4 µM) | 6.25 µg/mL (≈ 25.4 µM) | 19 mm | 6.25 µg/mL (≈ 25.4 µM) | 12 mm | 25 µg/mL (≈ 101 µM) | 19 mm | 6.25 µg/mL (≈ 25.4 µM) | 17 mm | 6.25 µg/mL (≈ 25.4 µM) | 18 mm | 19 mm | 18 mm | 6.25 µg/mL (≈ 25.4 µM) | 16 mm | 6.25 µg/mL (≈ 25.4 µM) |
| CCC1=NN(c2ccc(F)cc2)C(=O)C1Oc1ccccc1 (configuration not stated) | 6.25 µg/mL (≈ 21 µM) | 6.25 µg/mL (≈ 21 µM) | 16 mm | 6.25 µg/mL (≈ 21 µM) | 14 mm | 25 µg/mL (≈ 83.8 µM) | 18 mm | 6.25 µg/mL (≈ 21 µM) | 20 mm | 6.25 µg/mL (≈ 21 µM) | 21 mm | 17 mm | 19 mm | 6.25 µg/mL (≈ 21 µM) | 21 mm | 6.25 µg/mL (≈ 21 µM) |
| COCC1=NNC(=O)C1Oc1ccccc1 (configuration not stated) | 6.25 µg/mL (≈ 28.4 µM) | 6.25 µg/mL (≈ 28.4 µM) | 17 mm | 6.25 µg/mL (≈ 28.4 µM) | 12 mm | 25 µg/mL (≈ 114 µM) | 17 mm | 6.25 µg/mL (≈ 28.4 µM) | 20 mm | 6.25 µg/mL (≈ 28.4 µM) | 17 mm | 17 mm | 18 mm | 6.25 µg/mL (≈ 28.4 µM) | 20 mm | 6.25 µg/mL (≈ 28.4 µM) |
